Legend:
[1] = system: lymphoid cell lines; assay: Apoptosis; assay type: cell-based; settings: Homo sapiens, 24 h, read-out: AP50 values (range in lymphoid cell lines)
[2] = system: non-tumor cells (CD34+); assay: Hoechst 33342 nuclear morphological analysis of apoptosis; assay type: cell-based; settings: 24 h, read-out: AP50 (50% induction of apoptosis), Hoechst 33342 staining (Hoe)
Method in brief: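 CD34+ cells treated 24 h across the IC25–IC50 range, then pelleted (400 g, 4 °C) and fixed in 4% paraformaldehyde/PBS. Cytospins were air-dried and stained with 10 μg/ml Hoechst 33342 for 10 min in the dark, then viewed by fluorescence microscopy. 200 cells were scored per sample as % apoptotic nuclei (shrinkage, blebbing, chromatin condensation, apoptotic bodies). AP50 = concentration giving 50% apoptosis.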

[3] = system: lymphoid cell lines; assay: CellTiter-Glo assay, summary over lymphoid lines; assay type: cell-based; settings: Homo sapiens, 24 h, read-out: IC50 (range in lymphoid cell lines)
Method in brief: (§1)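 Cells plated at 2.5 x 10^3 per well in complete RPMI 1640 (10% FBS, 37 °C, 5% CO2). Test compounds dissolved in ethanol and dosed at 2–500 µM for 24 h; vehicle control was 0.1% (v/v) ethanol. Viability was read as ATP luminescence, normalised to vehicle (100%). IC50 was taken from linear regression of each curve. Triplicates, three independent experiments.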

[4] = system: CCRF-CEM; assay: Cell cycle analysis, propidium iodide flow cytometry; assay type: cell-based, human; settings: IC50 dose, 24 h, vehicle control G0/G1 = 41.9%
Method in brief: (§2)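 Seeded at 0.5 x 10^6 cells per well in 12-well plates and treated 24 h at the IC50 concentration of each test compound from CellTiter-Glo. Cells were pelleted (400 g, 5 min), PBS-washed and fixed in 80% ethanol overnight at -20 °C. Staining used 50 µg/mL PI plus RNase overnight at 4 °C.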

[5] = system: myeloid cell lines; assay: CellTiter-Glo assay, summary over myeloid lines; assay type: cell-based; settings: Homo sapiens, 24 h, read-out: IC50 (range in myeloid cell lines)
Method in brief: as §1

[6] = system: CCRF-CEM; assay: NucView caspase 3 activity assay by flow cytometry; assay type: cell-based, human; settings: 24 h
Method in brief: (§3)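 Seeded at 0.5 x 10⁶ cells/well and treated 24 h, with series of 0–50 or 0–250 µM depending on compound. Normalized to vehicle (0% apoptosis). Mean ± STD, three independent experiments in triplicate. One-way ANOVA/Tukey, p<0.05. AP50 = concentration giving 50% apoptotic cells.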

[7] = system: HL60; assay: NucView caspase 3 activity assay by flow cytometry; assay type: cell-based, human
Method in brief: as §3

[8] = system: human cervical cancer cells (HeLa); settings: cited from earlier work
[9] = system: U937; assay: NucView caspase 3 activity assay by flow cytometry; assay type: cell-based, human
Method in brief: as §3

[10] = system: MOLT-3; assay: Cell cycle analysis, propidium iodide flow cytometry; assay type: cell-based, human; settings: MOLT-3, IC50 dose, 24 h; vehicle control S = 24.8%
Method in brief: as §2

[11] = system: CCRF-CEM; assay: CellTiter-Glo luminescent cell viability assay; assay type: cell-based, human; settings: 24 h, doses 0, 2, 10, 50, 250, 500 µM, p<0.05
Method in brief: (§4)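 Cells grown in RPMI 1640 with 10% FBS, 1.5 mM L-glutamine and penicillin/streptomycin at 37 °C, 5% CO2. Seeded at 2.5 x 10³ cells/well and exposed 24 h to ethanol-dissolved test compound (0, 2, 10, 50, 250, 500 µM) with 0.1% ethanol vehicle. ATP luminescence normalized to vehicle (100%). IC50 taken from linear regression. Lowest significant dose set by one-way ANOVA/Tukey, p<0.05. Triplicates, three independent experiments.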

[12] = system: JURKAT; assay: CellTiter-Glo luminescent cell viability assay; assay type: cell-based, human; settings: 24 h, doses 0, 2, 10, 50, 250, 500 µM, p<0.05
Method in brief: as §4

[13] = system: KG1a; assay: NucView caspase 3 activity assay by flow cytometry; assay type: cell-based, human; settings: 24 h
Method in brief: as §3

[14] = system: all leukemia cell lines; assay: Apoptosis; assay type: cell-based, human; settings: Homo sapiens, 24 h, read-out: AP50 values (range over leukemia cell lines)
[15] = system: colorectal cancer cells (SW480, HT-29 and Caco-2); settings: SW480, HT-29 and Caco-2, 24 h treatments; cited from earlier work
[16] = system: all leukemia cell lines; assay: CellTiter-Glo assay, summary over the leukemia panel; assay type: cell-based, human; settings: Homo sapiens, 24 h, read-out: IC50 values (range over leukemia cell lines)
Method in brief: as §1

[17] = system: CCRF-CEM; assay: Hoechst 33342 nuclear morphological analysis of apoptosis; assay type: cell-based; settings: Homo sapiens, 24 h, read-out: AP50 (50% induction of apoptosis), Hoechst 33342 staining (Hoe)
Method in brief: (§5)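 Seeded at 0.5 x 10⁶ cells/well in 12-well plates and treated 24 h. Cells were pelleted (400 g, 5 min, 4 °C), washed in PBS, fixed in 4% paraformaldehyde, cytospun, air-dried, then stained with 10 μg/ml Hoechst 33342 for 10 min in the dark. Fluorescence microscopy: 200 cells counted, scored by condensed/intense nuclei, shrinkage, blebbing and apoptotic bodies. % apoptotic nuclei calculated. AP50 = concentration giving 50% apoptotic cells.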

[18] = system: THP-1; assay: Cell cycle analysis, propidium iodide flow cytometry; assay type: cell-based, human; settings: THP-1, IC50 dose, 24 h; vehicle control G2/M = 26.4%
Method in brief: as §2

[19] = system: KG1a; assay: Hoechst 33342 nuclear morphological analysis of apoptosis; assay type: cell-based; settings: Homo sapiens, KG-1a, 24 h, read-out: AP50 (50% induction of apoptosis), Hoechst 33342 staining (Hoe)
Method in brief: as §5

[20] = system: myeloid cell lines; assay: Apoptosis; assay type: cell-based; settings: Homo sapiens, 24 h, read-out: AP50 values (range in myeloid cell lines)

Work on O=c1cc(-c2ccc(O)cc2)oc2cc(O)cc(O)c12 [Apigenin] yielded an EC50 [1] of 35 to 130 µM, an EC50 [2] of over 500 µM and an IC50 [3] of 140 to 195 µM. For the same molecule, the “Percentage of cells in G0/G1 phase of cell cycle (significant accumulation)” value [4] was “G0/G1 =52.2%”, the IC50 [5] was 100 to 500 µM and the EC50 ([6]; Homo sapiens, read-out: AP50 (50% induction of apoptosis), Caspase 3 activity assay (C3)) was 50 µM. The “The lowest dose of polyphenols at which there was a significant induction of apoptosis compared to the vehicle control” value ([6]; caspase 3 activity, p<0.05) was 10 µM, the “The lowest dose of polyphenols at which there was a significant induction of apoptosis compared to the vehicle control” value ([7]; HL60, caspase 3 activity, 24 h, p<0.05) was 50 µM and the EC50 ([7]; Homo sapiens, HL-60, 24 h, read-out: AP50 (50% induction of apoptosis), Caspase 3 activity assay (C3)) was 84 µM. For the same molecule, the IC50 [8] was 36 µM, the EC50 ([9]; Homo sapiens, U-937, 24 h, read-out: AP50 (50% induction of apoptosis), Caspase 3 activity assay (C3)) was 45 µM and the “The lowest dose of polyphenols at which there was a significant induction of apoptosis compared to the vehicle control” value ([9]; U937, caspase 3 activity, 24 h, p<0.05) was 50 µM. The “Percentage of cells in S phase of cell cycle (significant accumulation)” value [10] was “S =35%”, the “The lowest dose of polyphenols at which there was a significant inhibition of cell proliferation compared to the vehicle control” value [11] was 10 µM and the “The lowest dose of polyphenols at which there was a significant inhibition of cell proliferation compared to the vehicle control” value [12] was 50 µM. For the same molecule, the EC50 ([13]; Homo sapiens, KG-1a, read-out: AP50 (50% induction of apoptosis), Caspase 3 activity assay (C3)) was 89 µM, the “The lowest dose of polyphenols at which there was a significant induction of apoptosis compared to the vehicle control” value ([13]; KG1a, caspase 3 activity, p<0.05) was 10 µM and the EC50 [14] was 35 to 150 µM. For the same molecule, the IC50 [15] was 70 µM, the IC50 [16] was 100 to 500 µM and the EC50 [17] was 100 µM. For the same molecule, the “Percentage of cells in G2/M phase of cell cycle (significant accumulation)” value [18] was “G2/M =32%”, the EC50 [19] was 235 µM and the EC50 [20] was 84 to 235 µM.
